Bioassay records (PubChem BioAssay)
MT1-MMP act inh: MT1-MMP (human) activation inhibition; HT1080 RFP-PRO-GFP cells, GFP/RFP ratio fluorescence, overnight; percent of plate control window, DMSO zero; GFP/RFP ratio change, % at 20 µM; hit rate 0.061% among 360,000;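 active = GFP/RFP ratio change of at least 30% with cell ATP level not reduced by more than half and red fluorescence within 50% of control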
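Read-out: GFP/RFP fluorescence ratio; Test system: RFP-PRO-GFP reporter HT1080 cells; Compound dosing: single-point 20 µM compound, 1% DMSO; Times: overnight compound exposure at 37 °C.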
Neddyl block: inhibitors of human cullin neddylation. P61081+Q13564. TR-FRET cullin neddylation, biochemical. calls only at 25 µM. hit rate 0.58% among 360,000. AID 651699; in the data active = inhibition above about 36%
Target sequence (P61081 whole entry, looked up): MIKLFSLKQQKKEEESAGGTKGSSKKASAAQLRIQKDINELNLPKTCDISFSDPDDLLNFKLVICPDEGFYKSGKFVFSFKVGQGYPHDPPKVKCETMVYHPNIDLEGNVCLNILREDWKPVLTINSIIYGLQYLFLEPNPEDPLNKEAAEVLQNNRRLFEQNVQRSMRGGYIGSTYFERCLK
Target sequence (Q13564 whole entry, looked up): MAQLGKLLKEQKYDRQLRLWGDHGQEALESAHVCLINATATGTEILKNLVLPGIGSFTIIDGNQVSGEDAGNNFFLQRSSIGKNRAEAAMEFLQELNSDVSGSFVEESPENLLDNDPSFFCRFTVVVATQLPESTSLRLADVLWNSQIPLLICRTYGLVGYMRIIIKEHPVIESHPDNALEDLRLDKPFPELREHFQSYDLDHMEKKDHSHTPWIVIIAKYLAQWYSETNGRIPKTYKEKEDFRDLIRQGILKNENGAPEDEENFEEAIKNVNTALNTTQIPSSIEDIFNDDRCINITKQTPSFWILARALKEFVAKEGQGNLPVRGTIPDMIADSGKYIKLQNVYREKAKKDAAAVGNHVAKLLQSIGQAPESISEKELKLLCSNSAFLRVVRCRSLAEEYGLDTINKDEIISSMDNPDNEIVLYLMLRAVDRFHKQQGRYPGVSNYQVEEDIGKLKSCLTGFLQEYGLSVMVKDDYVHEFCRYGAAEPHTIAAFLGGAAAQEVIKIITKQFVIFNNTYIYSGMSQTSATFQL
Tn6 DDE FP: inhibitors of Tn6 peptide binding to human fibrin DD(E) | P02675 | Fibrin DD(E) TRITC-Tn6 fluorescence polarization displacement | inhibition, % at 8.3 µM | hit rate 0.21% among 370,000 | AID 720509;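 active = inhibition above a per-campaign cutoff: mean of compounds within control limits plus 3 SD, cut at about 15% in these data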
SKN-1 block: C. elegans SKN-1 inhibition; C. elegans VP596 Pgst-4::GFP/RFP ratio, acrylamide-induced, 24 h; inhibition, % at 21.8 µM; hit rate 0.49% among 360,000;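 active = interference check ratio from 0.5 to 1.5 plus GFP to RFP signal ratio inhibition reaching or exceeding a fixed threshold, cut at about 30% in these data, passing the limit was not always enough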
Tn7 DDE FP: DD(E)-Tn7 binding inhibition, primary FP screen; hit rate 0.13% among 370,000; inhibition, % at 8.3 µM; FP displacement of FITC-Tn7 peptide from fibrin DD(E); 0% = median of compound wells per plate;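 active = inhibition above the mean of compounds falling within the control limits plus 3 SD of them, cut at about 14% in these data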
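Measure: % inhibition scaled between sample-field median and high-control FP; Test system: human fibrin DD(E); Quantity: 2 µM final DD(E) protein; Doses: one dose, 8.3 µM nominal; Schedule: compound with protein 10 min, then 3 h after probe, room temperature; Detection: fluorescence polarization; Medium: Tris buffer with calcium and detergent, pH 7.8.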
proKLK7 act: activators of human kallikrein-7 zymogen; hit rate 0.9% among 370,000; activation, % at 7 µM; P49862; purified proKLK7, EDANS-DABCYL substrate fluorescence; 100% is mature enzyme control, 0% vehicle;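 active = activation above the mean of all tested compounds plus 3 SD, computed per campaign excluding outliers beyond control limits, cut at about 13% in these data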
KLK7 act conf: proKLK7 activation, confirmation | shares compounds with proKLK7 act | purified proKLK7, EDANS-DABCYL substrate fluorescence; scaled: vehicle 0, mature enzyme 100 | activation, % at 7 µM | hit rate 68% among 3,200 | AID 686949;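 active = activation, as change over the incubation, above the mean of all tested compounds plus 3 SD, cut at about 13% in these data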
EDANS-DABCYL int: fluorescence interference counter-screen for KLK7 activators; shares compounds with proKLK7 act; EDANS-DABCYL substrate fluorescence interference, no enzyme, 4 h; solvent 0%, active enzyme control 100%; activation, % at 7 µM; hit rate 80% among 3,200; AID 686952;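 active = activation above the all-compound mean plus 3 SD, ignoring values outside control-based bounds, cut at about 4.8% in these data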;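 also: value is the 4 h activation minus the activation read at time zero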
EDANS interf: counter-screen for kallikrein-7 activators: EDANS-DABCYL interference, dose response; EDANS-DABCYL peptide fluorescence interference, no enzyme; shares compounds with proKLK7 act; hit rate 20% among 250; EC50, µM; AID 720493;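 active = compounds that raise the fluorescence signal in this interference counterscreen, with EC50 at or below 10 µM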;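 also: intact quenched peptide substrate alone read at 355 nm excitation and 520 nm emission; signal is fluorescence gain from T0 to T4 after four hours at room temperature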
Large screens that a line does not name were inactive (follow-up assays come after a bar, where shown). Hits are enriched below; roughly 2.2% of the tested compounds scored in any of these assays.

O=C(Nc1ccc2nc3ccccc3nc2c1)c1ccccc1	proKLK7 act 35.3 | KLK7 act conf 32.1 | EDANS-DABCYL int 21.4 | EDANS interf inactive
N#Cc1c(N(CCO)CCO)nc(N)c2c(N)nc3c(c12)CC(=O)N3CC1CCCO1 (stereo not drawn)	proKLK7 act 30.1 (not shown: Neddyl block) | KLK7 act conf 42.6 | EDANS-DABCYL int 48.8
CCn1c(=O)c2cc(C(=O)NCCN(C)C)sc2c2ccccc21	proKLK7 act 35.0 (not shown: Neddyl block) | KLK7 act conf inactive | EDANS-DABCYL int 6.0
COc1ccccc1C(=O)N1CCN(Cc2ccc3c(c2)OCO3)CC1	none
Cc1ccccc1-c1nc(NC(C)C)nc2ccsc12	none (not shown: Neddyl block)
NC(=O)CC(NC(=O)Cc1cccc2ccccc12)c1ccc(N2CCC(N3CCCCC3)CC2)c([N+](=O)[O-])c1 (stereo not drawn)	SKN-1 block 46
CC(C)(C)C1CCC(=NNC(=O)c2ccccc2-n2cccc2)CC1 (stereo not drawn)	none
CC(C)CCN(C)C1CCN(C(=O)Nc2ccccc2)CC1	none (no result: MT1-MMP act inh, Neddyl block, SKN-1 block)
Cn1c(C(=O)NCCN2CCOCC2)cc2c(=O)n3ccccc3nc21	proKLK7 act 60 (not shown: Neddyl block) | KLK7 act conf 67 | EDANS-DABCYL int 74
COc1ccc2nc3cc(Cl)ccc3c(Nc3ccc(O)c(CN4CCN(C)CC4)c3)c2c1	proKLK7 act 22 | KLK7 act conf 32 | EDANS-DABCYL int 22 | EDANS interf inactive
CCN(CC)CCNC(=O)c1ccc(NC(=O)c2ccc(S(=O)(=O)N(C)c3ccccc3OC)cc2)cc1	none
COc1cc2c(cc1OC)CN(C(=O)c1ccccc1C(=O)O)CC2	proKLK7 act 16 | KLK7 act conf inactive | EDANS-DABCYL int 5.2
CCOCCCn1c(=N)c(C(=O)NCCN2CCOCC2)cc2c(=O)n3cccc(C)c3nc21	proKLK7 act 45 (not shown: Neddyl block) | KLK7 act conf 14 | EDANS-DABCYL int inactive | EDANS interf inactive
CC1CCN(C(=O)CN2C(=O)c3cccc4cccc(c34)C2=O)CC1	none
CC(C)CCNC(=O)COc1ccc2c(c1)C(=O)CC(C)(C)O2	proKLK7 act 40 (not shown: Neddyl block) | KLK7 act conf 35 | EDANS-DABCYL int 47
Nc1ccc(N=Nc2ccccc2O)c(N)c1	proKLK7 act 40 | KLK7 act conf 101 | EDANS-DABCYL int 99
CCOC(=O)Nc1nc(C)c(C(=O)c2ccc(Cl)cc2)s1	none (no result: MT1-MMP act inh)
CC1Nc2ccccc2C(=O)N1NS(C)(=O)=O (stereo not drawn)	proKLK7 act 61.1 (not shown: Neddyl block) | KLK7 act conf 26.0 | EDANS-DABCYL int 21.8
Cc1nc2ccc(NC(=O)c3c(-c4ccccc4)noc3C)cc2s1	none
NSc1nc(N)c2nc(-c3ccccc3)c(-c3ccccc3)nc2n1	none
CC1(C)Cc2ccccc2-c2nc(NCCCO)n(-c3ccccc3)c(=O)c21	proKLK7 act 15 (not shown: Neddyl block) | KLK7 act conf inactive | EDANS-DABCYL int inactive
COc1ccc(-c2cc(N3CCCC3)n3ncnc3n2)cc1	none
CCc1nn(CC(=O)NCCN2CCN(C)CC2)c(=O)c2cc3c(OC)cccc3n12	proKLK7 act 34 (not shown: Neddyl block) | KLK7 act conf 27 | EDANS-DABCYL int 34
Cc1c(O)ccc2c3c(c(=O)oc12)CCCC3	proKLK7 act 32.1 (not shown: Neddyl block) | KLK7 act conf 71.2 | EDANS-DABCYL int 64.4
Cc1ccc(Cn2c(=O)c3ccccc3n3c(CCC(=O)NCCN4CCOCC4)nnc23)cc1	none (no result: Tn6 DDE FP, Tn7 DDE FP, proKLK7 act)
CCCN1C(=O)c2ccccc2NC1c1ccc(Cl)cc1 (stereo not drawn)	proKLK7 act 15.6 (not shown: Neddyl block) | KLK7 act conf inactive | EDANS-DABCYL int 7.0
COC(=O)c1ccc(C(=O)OC)c(NS(C)(=O)=O)c1	proKLK7 act 28 | KLK7 act conf 21 | EDANS-DABCYL int 21
N#C/C(=C\c1cn(-c2ccccc2)nc1-c1cc2ccccc2o1)c1nc2ccccc2[nH]1	none (not shown: Neddyl block)
COC(=O)c1cc(C(c2ccccc2O)C2CCC(C)(C)O2)n2ccccc12 (stereo not drawn)	proKLK7 act 36 (no result: MT1-MMP act inh, Neddyl block, SKN-1 block) | KLK7 act conf inactive | EDANS-DABCYL int inactive
CCN(CC)C(=O)c1cc2c(=O)n3cccc(C)c3nc2s1	proKLK7 act 20 (not shown: Neddyl block) | KLK7 act conf 13 | EDANS-DABCYL int 15
COc1ccc2cc(C3=CCCCC3)ncc2c1	proKLK7 act 19 (not shown: Neddyl block) | KLK7 act conf inactive | EDANS-DABCYL int 5.3
CCN1C(=O)/C(=C\c2ccc(-c3cccc(C(=O)OC)c3)o2)SC1=Nc1ccc(C(=O)O)cc1	none (no result: MT1-MMP act inh, Neddyl block, SKN-1 block)
Cc1ccc(C(=O)NC(=S)NNC(=O)c2ccccc2)cc1	none
O=C(CCCn1c(=S)[nH]c2cc3c(cc2c1=O)OCO3)NCc1ccco1	none
O=C(c1ccccc1NS(=O)(=O)c1cccs1)N1CCCC1	none
Cc1ccc(S(=O)(=O)NCCNS(=O)(=O)c2ccc(C)cc2)cc1	none
CCn1nnnc1SCC(=O)Nc1cccc(NC(C)=O)c1	none
Cc1cccn2c(=O)c3cc(C(=O)N4CCN(C(=O)c5ccco5)CC4)n(C)c3nc12	proKLK7 act 19.8 (not shown: Neddyl block) | KLK7 act conf 23.4 | EDANS-DABCYL int 34.7
O=C(CSc1nc2nc(-c3cccs3)cc(C(F)(F)F)c2c(=O)[nH]1)C(F)(F)F	proKLK7 act 67.0 (not shown: Neddyl block) | KLK7 act conf 277.6 | EDANS-DABCYL int 260.3
CCC(=O)c1cc2c(C)cc(=O)oc2c(C)c1OC(C)=O	proKLK7 act 453 | KLK7 act conf 804 | EDANS-DABCYL int 772
CC1(C)CC(=O)c2cc(OCC(=O)NCCN3CCCc4ccccc43)ccc2O1	proKLK7 act 18 (not shown: Neddyl block) | KLK7 act conf 43 | EDANS-DABCYL int 39
NC(N)=N/N=C/c1ccc(Cl)cc1Cl	none
CC(=O)N/C(=C\c1ccc(Cl)cc1)C(=O)O	none
Cc1ccc(S(=O)(=O)c2cc(OC(=O)c3ccco3)ccc2OC(=O)c2ccco2)cc1	none
CCOC(=O)c1cc2nc(-c3ccco3)cc(C(F)(F)F)n2n1	proKLK7 act 19.4 (not shown: Neddyl block) | KLK7 act conf inactive | EDANS-DABCYL int inactive
Cc1cccc(NC(=O)CCCCC(=O)Nc2cccc(C)c2)c1	none
